Results on one compound are retold here after ChEMBL document CHEMBL4304819, “Natural product pectolinarigenin exhibits potent anti-metastatic activity in colorectal carcinoma cells in vitro and in vivo” (2019).

Experiment [1] concerns CT26. Briefly: Antimetastatic activity against mouse CT26 cells allografted in Balb/c mouse assessed as increase in infiltration of CD8+ T cells in blood at 50 mg/kg, ip administered daily for 14 days starting from 6 days post implantation flow cytometric analysis (reference value: 1.35 %). Format: functional.
For experiment [2], the target named is Signal transducer and activator of transcription 3 (Mus musculus) (UniProt P42227). Briefly: Antitumor activity against mouse CT26 cells allografted in Balb/c mouse assessed as inhibition of STAT3 phosphorylation in tumour tissue at 25 to 50 mg/kg, ip administered daily for 14 days starting from 6 days post implantation by immunohistochemical analysis. The experiment is classed as organism-based. The method in brief:
(§1)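 Female BALB/c mice (6–8 weeks) injected ip with 5 × 10^5 CT26 cells; from day 6, randomized (eight per group) to ip vehicle, 25 or 50 mg/kg once daily for 14 days. Abdominal circumference and body weight every 3 days; abdominal nodules counted by eye and weighed; spleens assessed; paraffin tumour sections immunostained (Ki-67, MMP-9, p-Stat3) with DAB detection.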

Experiment [3] deals with HCT-116. Briefly: Induction of apoptosis in human HCT116 cells assessed as viable cells at 40 uM after 48 hrs by Annexin V-FITC/propidium iodide staining-based flow cytometric analysis (reference value: 86.7 %). Format: functional. Conditions: HCT-116, 48 h, read-out: Activity. In short, it runs like this:
(§2)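 Cells (1–2 × 10^5 per well) seeded in six-well plates 24 h, treated at 0–40 μM for 24 h or 48 h, harvested, washed twice in cold PBS, stained with Annexin V-FITC/PI and analysed by flow cytometry; early (Annexin V only) and late (Annexin V and PI) apoptotic fractions quantified; three experiments.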

In experiment [4] the test system is CT26. Briefly: Induction of apoptosis in mouse CT26 cells assessed as increase in cleaved caspase-3 expression after 48 hrs by Western blot analysis. The experiment is classed as functional, cell-based. The method in brief:
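CT26 cells exposed 48 h to PEC at 0, 10, 20 and 40 μM, washed twice in cold PBS, lysed in RIPA. Protein measured by Lowry and equalized, run on SDS-PAGE, blotted to PVDF. Blocked 1 h at 37 °C, primary antibodies (Bax, Bcl-2, pro-caspase-3, cleaved caspase-3) overnight at 4 °C, secondary 1 h, ECL detection, densitometry.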

Experiment [5] concerns CT26. Briefly: Induction of apoptosis in mouse CT26 cells assessed as decrease in pro-caspase-3 expression up to 40 uM after 48 hrs by Western blot analysis. The experiment is classed as functional, cell-based. The method in brief: (§3)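 Cells treated 48 h at 0, 10, 20 and 40 μM, washed in cold PBS, lysed in RIPA; protein equalized by Lowry assay, resolved by SDS-PAGE, transferred to PVDF, blocked 1 h at 37 °C, primary antibody overnight at 4 °C, secondary 1 h, ECL detection, densitometry. β-actin loading control.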

For experiment [6], the system named is HCT-116. Briefly: Induction of apoptosis in human HCT116 cells assessed as early apoptotic cells at 40 uM after 48 hrs by Annexin V-FITC/propidium iodide staining-based flow cytometric analysis (reference value: 1.23 %). The experiment is classed as functional. In short, it runs like this: as §2
For experiment [7], the system named is CT26. Briefly: Antimetastatic activity against mouse CT26 cells allografted in Balb/c mouse assessed as decrease in CD11b-positive/Gr1-positive myeloid cells level in peripheral blood at 25 mg/kg, ip administered daily for 14 days starting from 6 days post implantation by flow cytometric analysis (reference value: 33.2 %). Set-up: scale not given: the % may be the effect or the level left. The experiment is classed as functional.

Experiment [8] deals with CT26. Briefly: Inhibition of colony formation in mouse CT26 cells assessed as reduction in number of colonies up to 40 uM incubated for 24 hrs supplemented with fresh medium containing compound every 3 days for 12 days by crystal violet staining-based microscopic analysis. The experiment is classed as functional, cell-based. The method in brief:
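400–800 cells per well seeded in 6-well plates; after 24 h, PEC (0–40 μM) added. Medium with or without compound replaced every three days for 12 days. Colonies washed in cold PBS, fixed in methanol, stained 15 min with 0.5% crystal violet and counted under a microscope. Mean ± SD of three experiments.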

The test system of experiment [9] is CT26. Briefly: Induction of apoptosis in mouse CT26 cells assessed as late apoptotic cells at 40 uM after 48 hrs by Annexin V-FITC/propidium iodide staining-based flow cytometric analysis (reference value: 6.49 %). Format: functional. The method in brief: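 CT26 cells seeded at 1–2 × 10^5 per well in six-well plates for 24 h, then exposed to PEC (0–40 μM) for 24 or 48 h. Cells harvested, washed twice in cold PBS, stained with Annexin V-FITC/PI and read by flow cytometry. Early apoptotic = Annexin V+ only; late apoptotic = Annexin V+/PI+. Mean ± SD of three experiments.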

The subject of experiment [10] is CT26. Briefly: Induction of apoptosis in mouse CT26 cells assessed as nuclear fragmentation up to 40 uM after 48 hrs by Hoechst 33258 staining-based fluorescent microscopic analysis. The experiment is classed as functional, cell-based. In short, it runs like this: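 CT26 cells plated at 1–2 × 10^5 per well on 18-mm coverslips in six-well plates for 24 h, then treated 48 h with PEC. Washed in cold PBS, fixed 15 min in 4% paraformaldehyde, stained with Hoechst 33258 (5 μg/ml). Nuclear morphology viewed by fluorescence microscopy (10×); positive cells counted, mean ± SD of three experiments.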

The subject of experiment [11] is CT26. Briefly: Antimetastatic activity against mouse CT26 cells allografted in ip dosed Balb/c mouse assessed as decrease in CD11b-positive/Gr1-positive myeloid cells level in peripheral blood administered daily for 14 days starting from 6 days post implantation by flow cytometric analysis. Format: functional, organism-based.
The subject of experiment [12] is HCT-116. Briefly: Antimetastatic activity against human HCT116 assessed as inhibition of MMP-9 expression after 48 hrs by Western blot analysis. The experiment is classed as functional, cell-based. The method in brief: as §3
Experiment [13] relates to CT26. Briefly: Antimetastatic activity against mouse CT26 cells assessed as inhibition of MMP-9 expression after 48 hrs by Western blot analysis. The experiment is classed as functional, cell-based. The method in brief:
as §3

In experiment [14] the test system is HCT-116. Briefly: Induction of apoptosis in human HCT116 cells assessed increase in Bax/Bcl2 protein ratio up to 40 uM after 48 hrs by Western blot analysis. The experiment is classed as functional, cell-based. The method in brief: as §3
For experiment [15], the system named is HCT-116. Briefly: Induction of apoptosis in human HCT116 cells assessed as decrease in Bcl-2 protein expression up to 40 uM after 48 hrs by Western blot analysis. The experiment is classed as functional, cell-based. In short, it runs like this:
as §3

For experiment [16], the system named is CT26. Briefly: Antimetastatic activity against mouse CT26 cells allografted in Balb/c mouse assessed as reduction in splenomegaly at 25 to 50 mg/kg, ip administered daily for 14 days starting from 6 days post implantation. The experiment is classed as functional, organism-based. In short, it runs like this: as §1
Experiment [17] deals with CT26. Briefly: Antimetastatic activity against mouse CT26 cells allografted in Balb/c mouse assessed as reduction in weight of tumour nodules weight at 50 mg/kg, ip administered daily for 14 days starting from 6 days post implantation. Format: functional, organism-based. In short, it runs like this: as §1
The subject of experiment [18] is CT26. Briefly: Antimetastatic activity against mouse CT26 cells allografted in Balb/c mouse assessed as increase in infiltration of CD8+ T cells in blood at 25 mg/kg, ip administered daily for 14 days starting from 6 days post implantation flow cytometric analysis (reference value: 1.35 %). The experiment is classed as functional.
In experiment [19] the test system is HCT-116. Briefly: Induction of apoptosis in human HCT116 cells assessed as early apoptotic cells at 10 uM after 48 hrs by Annexin V-FITC/propidium iodide staining-based flow cytometric analysis (reference value: 1.23 %). The experiment is classed as functional. The method in brief: as §2
Experiment [20] has as its system HCT-116. Briefly: Induction of apoptosis in human HCT116 cells assessed as late apoptotic cells at 40 uM after 48 hrs by Annexin V-FITC/propidium iodide staining-based flow cytometric analysis (reference value: 3.87 %). Format: functional. The method in brief:
as §2

The test system of experiment [21] is HCT-116. Briefly: Induction of apoptosis in human HCT116 cells assessed as increase in Bax protein expression up to 40 uM after 48 hrs by Western blot analysis. Format: functional, cell-based. In short, it runs like this: as §3

The source made the active and inactive calls. No cut-off for these calls is given here.

Chain of Signal transducer and activator of transcription 3 (Mus musculus) (P42227 whole entry): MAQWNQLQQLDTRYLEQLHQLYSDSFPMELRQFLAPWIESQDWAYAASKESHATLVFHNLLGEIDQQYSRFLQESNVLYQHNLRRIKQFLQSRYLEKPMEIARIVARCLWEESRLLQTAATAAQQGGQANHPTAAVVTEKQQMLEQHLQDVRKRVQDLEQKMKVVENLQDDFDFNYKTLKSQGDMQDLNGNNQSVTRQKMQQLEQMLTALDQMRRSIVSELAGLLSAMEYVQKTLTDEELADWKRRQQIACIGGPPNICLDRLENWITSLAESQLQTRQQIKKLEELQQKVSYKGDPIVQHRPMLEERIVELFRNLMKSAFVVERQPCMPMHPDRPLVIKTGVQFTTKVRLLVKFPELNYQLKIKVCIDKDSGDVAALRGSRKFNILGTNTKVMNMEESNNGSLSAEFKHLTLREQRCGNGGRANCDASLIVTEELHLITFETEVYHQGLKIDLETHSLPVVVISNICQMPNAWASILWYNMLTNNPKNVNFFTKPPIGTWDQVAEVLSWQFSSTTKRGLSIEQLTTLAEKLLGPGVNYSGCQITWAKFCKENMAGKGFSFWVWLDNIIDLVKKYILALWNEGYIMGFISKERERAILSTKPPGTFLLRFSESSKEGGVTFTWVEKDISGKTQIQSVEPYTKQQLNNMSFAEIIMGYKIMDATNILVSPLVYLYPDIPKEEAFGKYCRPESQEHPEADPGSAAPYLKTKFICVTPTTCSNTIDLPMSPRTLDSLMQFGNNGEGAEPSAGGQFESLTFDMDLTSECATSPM

Regarding `COc1ccc(-c2cc(=O)c3c(O)c(OC)c(O)cc3o2)cc1` [PECTOLINARIGENIN], the Activity in the experiment on CT26 [1] was 4.17%; in the experiment on CT26 [4], “Dose-dependent effect”; in the experiment on HCT-116 [6] it was 9.42%; in the experiment with CT26 [7] it was 26.7%; in the experiment with CT26 [9], 13.4%; in the experiment with CT26 [11], “Dose-dependent effect”. Also, the Activity was found to be 2.59% in the experiment on CT26 [18], 5.08% with HCT-116 [19] and 9.67% with HCT-116 [20]. Further, the inhibition result (in experiment [2]; with CT26 [8]) was “Active” throughout. The viability at 40 µM in the experiment with HCT-116 [3] came to 73.7%. For the same compound, the outcome with CT26 [5], in the experiment with CT26 [10], in the experiment on HCT-116 [14], in the experiment on HCT-116 [15], with CT26 [16] and in the experiment with CT26 [17] was Active. Also, the result in the experiment on HCT-116 [21] was Active. The inhibition entry in the experiment with HCT-116 [12] and in the experiment on CT26 [13] was “Dose-dependent effect” in each case.
